Test results: ChEMBL document CHEMBL3734675, “Synthesis, antimycobacterial and antibacterial activity of fluoroquinolone derivatives containing an 3-alkoxyimino-4-(cyclopropylanimo)methylpyrrolidine moiety” (2015)
In brackets after ≈: the same amount, converted by molar mass.

Key:
Assay type in all cases: functional
Escherichia coli [1] = test: Antibacterial activity against extended-spectrum beta-lactamase producing Escherichia coli 14-1 after 18 to 24 hrs by two-fold serial dilution method
How it was run: (§1)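 Twofold serial dilution in agar media against Gram-positive and Gram-negative strains. Plates incubated at 35 °C for 18–24 h. MIC read as the lowest compound concentration giving complete inhibition of bacterial growth.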

Staphylococcus aureus [2] = test: Antibacterial activity against methicillin-resistant Staphylococcus aureus 14-4 after 18 to 24 hrs by two-fold serial dilution method
How it was run: (§2)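 Agar media, standard twofold serial dilution. MIC is the lowest concentration giving complete inhibition of bacterial growth after incubation at 35 °C for 18–24 h. Ciprofloxacin and levofloxacin were run as comparators.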

[3] = test system: Mycobacterium tuberculosis; test: Antimycobacterial activity against Mycobacterium tuberculosis H37Rv ATCC 27294 incubated for 7 days by microplate Alamar Blue assay; details: H37Rv ATCC 27294, 168 h
How it was run: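 Fluorescence read-out. MIC is the lowest concentration that reduces fluorescence by at least 90% relative to the mean of replicate bacterium-only controls. Isoniazid and rifampicin were included as reference drugs.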

Staphylococcus aureus [4] = test: Antibacterial activity against methicillin-resistant Staphylococcus aureus 14-5 after 18 to 24 hrs by two-fold serial dilution method; how it was run: as §2
Pseudomonas aeruginosa [5] = test: Antibacterial activity against Pseudomonas aeruginosa 14-15 after 18 to 24 hrs by two-fold serial dilution method; how it was run: as §1
Pseudomonas aeruginosa [6] = test: Antibacterial activity against Pseudomonas aeruginosa 14-14 after 18 to 24 hrs by two-fold serial dilution method; how it was run: as §1
Streptococcus pneumoniae = test: Antibacterial activity against methicillin-resistant Streptococcus pneumoniae ATCC 19615 after 18 to 24 hrs by two-fold serial dilution method; how it was run: as §2
Staphylococcus aureus [7] = test: Antibacterial activity against methicillin-sensitive Staphylococcus aureus 14-4 after 18 to 24 hrs by two-fold serial dilution method; how it was run: as §1
Pseudomonas aeruginosa [8] = test: Antibacterial activity against Pseudomonas aeruginosa 14-9 after 18 to 24 hrs by two-fold serial dilution method; how it was run: as §1
Klebsiella pneumoniae [9] = test: Antibacterial activity against Klebsiella pneumoniae 14-2 after 18 to 24 hrs by two-fold serial dilution method; how it was run: as §1
Enterococcus faecalis [10] = test: Antibacterial activity against Enterococcus faecalis 14-2 after 18 to 24 hrs by two-fold serial dilution method; how it was run: as §1
Enterococcus faecium [11] = test: Antibacterial activity against Enterococcus faecium 14-6 after 18 to 24 hrs by two-fold serial dilution method; how it was run: as §1
Escherichia coli [12] = test: Antibacterial activity against Escherichia coli 14-2 after 18 to 24 hrs by two-fold serial dilution method; how it was run: as §1
[13] = test system: Staphylococcus epidermidis; test: Antibacterial activity against methicillin-resistant Staphylococcus epidermidis 14-22 after 18 to 24 hrs by two-fold serial dilution method; how it was run: as §2
Klebsiella pneumoniae [14] = test: Antibacterial activity against extended-spectrum beta-lactamase producing Klebsiella pneumoniae 14-17 after 18 to 24 hrs by two-fold serial dilution method; how it was run: as §1
[15] = test system: Staphylococcus epidermidis; test: Antibacterial activity against methicillin-resistant Staphylococcus epidermidis 14-39 after 18 to 24 hrs by two-fold serial dilution method; how it was run: as §2
Staphylococcus aureus [16] = test: Antibacterial activity against methicillin-sensitive Staphylococcus aureus 14-1 after 18 to 24 hrs by two-fold serial dilution method; how it was run: as §1
Staphylococcus aureus [17] = test: Antibacterial activity against methicillin-sensitive Staphylococcus aureus 14-3 after 18 to 24 hrs by two-fold serial dilution method; how it was run: as §1
Staphylococcus aureus [18] = test: Antibacterial activity against Staphylococcus aureus CMCC 26003 after 18 to 24 hrs by two-fold serial dilution method; how it was run: as §1
Klebsiella pneumoniae [19] = test: Antibacterial activity against extended-spectrum beta-lactamase producing Klebsiella pneumoniae 14-19 after 18 to 24 hrs by two-fold serial dilution method; how it was run: as §1
Pseudomonas aeruginosa [20] = test: Antibacterial activity against Pseudomonas aeruginosa ATCC 27853 after 18 to 24 hrs by two-fold serial dilution method; how it was run: as §1
Escherichia coli [21] = test: Antibacterial activity against extended-spectrum beta-lactamase producing Escherichia coli 14-2 after 18 to 24 hrs by two-fold serial dilution method; how it was run: as §1
Klebsiella pneumoniae [22] = test: Antibacterial activity against Klebsiella pneumoniae 14-3 after 18 to 24 hrs by two-fold serial dilution method; how it was run: as §1
[23] = test system: Staphylococcus epidermidis; test: Antibacterial activity against methicillin-sensitive Staphylococcus epidermidis 14-2 after 18 to 24 hrs by two-fold serial dilution method; how it was run: as §1
Pseudomonas aeruginosa [24] = test: Antibacterial activity against Pseudomonas aeruginosa 14-16 after 18 to 24 hrs by two-fold serial dilution method; how it was run: as §1
[25] = test system: Staphylococcus epidermidis; test: Antibacterial activity against methicillin-resistant Staphylococcus epidermidis 14-21 after 18 to 24 hrs by two-fold serial dilution method; how it was run: as §2
Escherichia coli [26] = test: Antibacterial activity against Escherichia coli 14-1 after 18 to 24 hrs by two-fold serial dilution method; how it was run: as §1
Enterococcus faecium [27] = test: Antibacterial activity against Enterococcus faecium 14-2 after 18 to 24 hrs by two-fold serial dilution method; how it was run: as §1
Klebsiella pneumoniae [28] = test: Antibacterial activity against Klebsiella pneumoniae 14-4 after 18 to 24 hrs by two-fold serial dilution method; how it was run: as §1
Klebsiella pneumoniae [29] = test: Antibacterial activity against extended-spectrum beta-lactamase producing Klebsiella pneumoniae 14-18 after 18 to 24 hrs by two-fold serial dilution method; how it was run: as §1
Enterococcus faecalis [30] = test: Antibacterial activity against Enterococcus faecalis 14-1 after 18 to 24 hrs by two-fold serial dilution method; how it was run: as §1
[31] = test system: Staphylococcus epidermidis; test: Antibacterial activity against methicillin-resistant Staphylococcus epidermidis 14-37 after 18 to 24 hrs by two-fold serial dilution method; how it was run: as §2
Enterococcus faecium [32] = test: Antibacterial activity against Enterococcus faecium 14-5 after 18 to 24 hrs by two-fold serial dilution method; how it was run: as §1
Escherichia coli [33] = test: Antibacterial activity against Escherichia coli ATCC 25922 after 18 to 24 hrs by two-fold serial dilution method; how it was run: as §1
Klebsiella pneumoniae [34] = test: Antibacterial activity against Klebsiella pneumoniae 14-1 after 18 to 24 hrs by two-fold serial dilution method; how it was run: as §1

SMILES	MIC (Escherichia coli [1])	MIC (Staphylococcus aureus [2])	MIC90 [3]	MIC (Staphylococcus aureus [4])	MIC (Pseudomonas aeruginosa [5])	MIC (Pseudomonas aeruginosa [6])	MIC (Streptococcus pneumoniae)	MIC (Staphylococcus aureus [7])	MIC (Pseudomonas aeruginosa [8])	MIC (Klebsiella pneumoniae [9])	MIC (Enterococcus faecalis [10])	MIC (Enterococcus faecium [11])	MIC (Escherichia coli [12])	MIC [13]	MIC (Klebsiella pneumoniae [14])	MIC [15]	MIC (Staphylococcus aureus [16])	MIC (Staphylococcus aureus [17])	MIC (Staphylococcus aureus [18])	MIC (Klebsiella pneumoniae [19])	further results
CCO/N=C1/CN(c2c(F)cc3c(=O)c(C(=O)O)cn4c3c2OC[C@@H]4C)CC1(C)CNC1CC1 (stereo not given in full)	8 µg/mL (≈ 16.9 µM)	64 µg/mL (≈ 135 µM)	2.76 µg/mL (≈ 5.84 µM)	16 µg/mL (≈ 33.9 µM)	64 µg/mL (≈ 135 µM)	128 µg/mL (≈ 271 µM)	0.25 µg/mL (≈ 0.529 µM)	0.06 µg/mL (≈ 0.127 µM)	64 µg/mL (≈ 135 µM)	64 µg/mL (≈ 135 µM)	1 µg/mL (≈ 2.12 µM)	16 µg/mL (≈ 33.9 µM)	> 128 µg/mL	8 µg/mL (≈ 16.9 µM)	32 µg/mL (≈ 67.7 µM)	8 µg/mL (≈ 16.9 µM)	4 µg/mL (≈ 8.47 µM)	0.03 µg/mL (≈ 0.0635 µM)	< 0.008 µg/mL	32 µg/mL (≈ 67.7 µM)	MIC (Pseudomonas aeruginosa [20]): 64 µg/mL (≈ 135 µM); MIC (Escherichia coli [21]): > 128 µg/mL; MIC (Klebsiella pneumoniae [22]): > 128 µg/mL; MIC [23]: 32 µg/mL (≈ 67.7 µM); MIC (Pseudomonas aeruginosa [24]): 64 µg/mL (≈ 135 µM); MIC [25]: 8 µg/mL (≈ 16.9 µM); MIC (Escherichia coli [26]): > 128 µg/mL; MIC (Enterococcus faecium [27]): 16 µg/mL (≈ 33.9 µM); MIC (Klebsiella pneumoniae [28]): > 128 µg/mL; MIC (Klebsiella pneumoniae [29]): 32 µg/mL (≈ 67.7 µM); MIC (Enterococcus faecalis [30]): 32 µg/mL (≈ 67.7 µM); MIC [31]: 4 µg/mL (≈ 8.47 µM); MIC (Enterococcus faecium [32]): 4 µg/mL (≈ 8.47 µM); MIC (Escherichia coli [33]): 2 µg/mL (≈ 4.23 µM); MIC (Klebsiella pneumoniae [34]): 64 µg/mL (≈ 135 µM)
CO/N=C1/CN(c2nc3c(cc2F)c(=O)c(C(=O)O)cn3[C@@H]2C[C@@H]2F)CC1CNC1CC1 (stereo not given in full)	16 µg/mL (≈ 35.8 µM)	> 128 µg/mL	1.25 µg/mL (≈ 2.79 µM)	8 µg/mL (≈ 17.9 µM)	64 µg/mL (≈ 143 µM)	32 µg/mL (≈ 71.5 µM)	4 µg/mL (≈ 8.94 µM)	16 µg/mL (≈ 35.8 µM)	8 µg/mL (≈ 17.9 µM)	64 µg/mL (≈ 143 µM)	0.5 µg/mL (≈ 1.12 µM)	64 µg/mL (≈ 143 µM)	> 128 µg/mL	16 µg/mL (≈ 35.8 µM)	32 µg/mL (≈ 71.5 µM)	32 µg/mL (≈ 71.5 µM)	8 µg/mL (≈ 17.9 µM)	8 µg/mL (≈ 17.9 µM)	< 0.008 µg/mL	64 µg/mL (≈ 143 µM)	MIC (Pseudomonas aeruginosa [20]): 8 µg/mL (≈ 17.9 µM); MIC (Escherichia coli [21]): > 128 µg/mL; MIC (Klebsiella pneumoniae [22]): > 128 µg/mL; MIC [23]: > 128 µg/mL; MIC (Pseudomonas aeruginosa [24]): 32 µg/mL (≈ 71.5 µM); MIC [25]: 32 µg/mL (≈ 71.5 µM); MIC (Escherichia coli [26]): > 128 µg/mL; MIC (Enterococcus faecium [27]): 16 µg/mL (≈ 35.8 µM); MIC (Klebsiella pneumoniae [28]): > 128 µg/mL; MIC (Klebsiella pneumoniae [29]): 32 µg/mL (≈ 71.5 µM); MIC (Enterococcus faecalis [30]): 128 µg/mL (≈ 286 µM); MIC [31]: 64 µg/mL (≈ 143 µM); MIC (Enterococcus faecium [32]): 32 µg/mL (≈ 71.5 µM); MIC (Escherichia coli [33]): 4 µg/mL (≈ 8.94 µM); MIC (Klebsiella pneumoniae [34]): 64 µg/mL (≈ 143 µM)
CCO/N=C1/CN(c2nc3c(cc2F)c(=O)c(C(=O)O)cn3C2CC2)CC1(C)CNC1CC1 (stereo not given)	32 µg/mL (≈ 69.9 µM)	4 µg/mL (≈ 8.74 µM)	< 0.25 µg/mL	4 µg/mL (≈ 8.74 µM)	64 µg/mL (≈ 140 µM)	128 µg/mL (≈ 280 µM)	0.25 µg/mL (≈ 0.546 µM)	0.25 µg/mL (≈ 0.546 µM)	32 µg/mL (≈ 69.9 µM)	64 µg/mL (≈ 140 µM)	0.125 µg/mL (≈ 0.273 µM)	4 µg/mL (≈ 8.74 µM)	> 128 µg/mL	4 µg/mL (≈ 8.74 µM)	64 µg/mL (≈ 140 µM)	4 µg/mL (≈ 8.74 µM)	0.25 µg/mL (≈ 0.546 µM)	0.5 µg/mL (≈ 1.09 µM)	< 0.008 µg/mL	64 µg/mL (≈ 140 µM)	MIC (Pseudomonas aeruginosa [20]): 32 µg/mL (≈ 69.9 µM); MIC (Escherichia coli [21]): > 128 µg/mL; MIC (Klebsiella pneumoniae [22]): 128 µg/mL (≈ 280 µM); MIC [23]: 8 µg/mL (≈ 17.5 µM); MIC (Pseudomonas aeruginosa [24]): 32 µg/mL (≈ 69.9 µM); MIC [25]: 4 µg/mL (≈ 8.74 µM); MIC (Escherichia coli [26]): > 128 µg/mL; MIC (Enterococcus faecium [27]): 4 µg/mL (≈ 8.74 µM); MIC (Klebsiella pneumoniae [28]): > 128 µg/mL; MIC (Klebsiella pneumoniae [29]): 64 µg/mL (≈ 140 µM); MIC (Enterococcus faecalis [30]): 16 µg/mL (≈ 35 µM); MIC [31]: 2 µg/mL (≈ 4.37 µM); MIC (Enterococcus faecium [32]): 8 µg/mL (≈ 17.5 µM); MIC (Escherichia coli [33]): 1 µg/mL (≈ 2.19 µM); MIC (Klebsiella pneumoniae [34]): 64 µg/mL (≈ 140 µM)
